Test results from publication PMC4858174 (Innate immunity, 2015).
No end group written: not given here.

What was measured:
[1] = tested on: C3a receptor; assay: C3a-induced degranulation, LAD2 cells; type: cell-based, human; conditions: LPS 1 and 10 μg/ml, C3a 10 nM, three experiments
Procedure, shortened: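 LAD2 cells (5 × 10^3 per well) in HEPES buffer with 0.1% BSA were pre-treated with buffer or E. coli LPS, then stimulated. Percent β-hexosaminidase release was taken against unstimulated cells lysed in 0.1% Triton X-100. Mean ± SEM, three experiments; two-way ANOVA with Bonferroni.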

[2] = tested on: C3a receptor; assay: C3a-induced Ca2+ mobilization, LAD2 cells; type: cell-based, human
Procedure, shortened: (§1)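 LAD2 cells, kept in StemPro-34 with 100 ng/ml hSCF, were loaded with indo-1 AM (1 μM) for 30 min at room temperature. They were washed and resuspended in HEPES-buffered saline at 0.2 × 10^6 cells per run. E. coli LPS (serotype R515) was given as a 2 min pre-incubation or premixed with the peptide, followed by C3a. Fluorescence was read at excitation 355 nm and emission 410 nm. Traces are representative of three experiments.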

[3] = tested on: macrophages; conditions: cited from earlier work
[4] = tested on: untransfected RBL-2H3 cells, which do not express MrgX2; conditions: no MrgX2; cited from earlier work
[5] = tested on: LAD2 cells endogenously expressing MrgX2; assay: Degranulation; type: cell-based, human; conditions: for effect of E. coli-LPS on HDP-induced mast cell degranulation (summary): Discussion summary
[6] = tested on: untransfected RBL-2H3 cells, which do not express MrgX2; conditions: no MrgX2; cited from earlier work; remark: listed apart in the source
[7] = tested on: LAD2 cells endogenously expressing MrgX2; assay: Ca2+ mobilization, LAD2 cells; type: cell-based, human; conditions: for effect of E. coli-LPS on HDP-induced Ca2+ mobilization (summary): Discussion summary
Procedure, shortened: as §1

Substance	effect of E. coli-LPS on C3a-induced degranulation [1]	effect of mixture of E. coli-LPS and hBD3 on C3a-induced Ca2+ mobilization ([2]; LPS 1 μg/ml + hBD3 100 nM, then C3a 10 nM)	effect of E. coli-LPS on C3a-induced Ca2+ response ([2]; LPS 1 μg/ml preincubated, C3a 10 nM)	effect of E. coli-LPS on C3a-induced Ca2+ response (LL-37 experiment) ([2]; LPS 10 μg/ml, pre-incubated or mixed with LL-37 1 μM, C3a 10 nM)	inhibition of LPS-induced cytokine generation in macrophages, hBD3 [3]	degranulation in untransfected RBL-2H3 cells, earlier work [4]	effect of E. coli-LPS on HDP-induced mast cell degranulation (summary) [5]	effect of E. coli-LPS on hBD3-induced degranulation ([5]; LAD2, LPS 1 and 10 μg/ml, hBD3 100 nM, mean ± SEM of three experiments)	Ca2+ mobilization in untransfected RBL-2H3 cells, earlier work [6]	effect of E. coli-LPS on HDP-induced Ca2+ mobilization (summary) [7]	effect of premixed E. coli-LPS on hBD3-induced Ca2+ response ([7]; LAD2, LPS 1 μg/ml premixed with hBD3 100 nM)	effect of E. coli-LPS preincubation on hBD3-induced Ca2+ response ([7]; LAD2, LPS 1 μg/ml, 2 min preincubation, hBD3 100 nM)	intracellular Ca2+ response in LAD2 cells ([7]; hBD3 100 nM, not back to basal level even after 5 min)	effect of E. coli-LPS on LL-37-induced degranulation ([5]; LAD2, LPS 10 μg/ml, LL-37 1 μM, three experiments)	effect of E. coli-LPS on LL-37-induced Ca2+ mobilization ([7]; LAD2, LPS 10 μg/ml, 2 min pre-incubation or added simultaneously, LL-37 1 μM)
C3a: anaphylatoxin C3a; native complement C3a from Complement Technology	did not inhibit the response to C3a	not affected	no effect	no effect on the response to C3a	–	–	–	–	–	–	–	–	–	–	–
Human β-defensin3 (GIINTLQKYYCRVRGGRCAVLSCLPKEEQIGKCSTRGRKCCRRKK; not fully specified; ends and bridges not checked; UniProt P81534 23-67, looked up) [hBD3]	–	–	–	–	inhibit LPS-induced cytokine generation in macrophages	unresponsive	almost complete inhibition	substantial inhibition	unresponsive	almost complete inhibition	to the same extent as the 2 min pre-incubation protocol	complete inhibition	sustained intracellular Ca^2+ response	–	–
LL-37: human cathelicidin, host defense peptide	–	–	–	–	–	unresponsive	almost complete inhibition	–	unresponsive	almost complete inhibition	–	–	–	blocked	ablated
